Screening data deposited in PubChem BioAssay by Johns Hopkins Ion Channel Center.
Hits are enriched below; roughly 2.3% of the tested compounds scored in any of these assays.
TRPC4 potent: positive allosteric modulators of TRPC4, primary screen, cell-based, mouse TRPC4beta, HEK293 mu-opioid, Fluo-4 calcium; DAMGO EC20, Fluo-4 Ca2+ flux; active compounds read high; B-score at 10 µM; 310,000 tested, 0.42% active; AID 2227, 2009;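 active = B-score of calcium response area above 5 SD of library B-scores, with initial fluorescence ratio within 5 SD of library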;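 note: B-score of integrated fluorescence ratio over time as area under calcium response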
TRPC6 activator: mouse TRPC6 channel activators, primary screen, cell-based, HEK293, membrane potential dye; AID 2550, 2010; Short transient receptor potential channel 6 (Mus musculus), Q61143; B-score at 10 µM; 310,000 tested, 0.13% active; HEK293-TRPC6 membrane potential dye fluorescence; active compounds read high;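 active = B-score of the integrated fluorescence ratio above library mean plus 3 SD, and starting fluorescence ratio within library mean plus 5 SD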;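 note: higher score means more depolarization so channel activation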
Target sequence (Q61143 whole entry, looked up): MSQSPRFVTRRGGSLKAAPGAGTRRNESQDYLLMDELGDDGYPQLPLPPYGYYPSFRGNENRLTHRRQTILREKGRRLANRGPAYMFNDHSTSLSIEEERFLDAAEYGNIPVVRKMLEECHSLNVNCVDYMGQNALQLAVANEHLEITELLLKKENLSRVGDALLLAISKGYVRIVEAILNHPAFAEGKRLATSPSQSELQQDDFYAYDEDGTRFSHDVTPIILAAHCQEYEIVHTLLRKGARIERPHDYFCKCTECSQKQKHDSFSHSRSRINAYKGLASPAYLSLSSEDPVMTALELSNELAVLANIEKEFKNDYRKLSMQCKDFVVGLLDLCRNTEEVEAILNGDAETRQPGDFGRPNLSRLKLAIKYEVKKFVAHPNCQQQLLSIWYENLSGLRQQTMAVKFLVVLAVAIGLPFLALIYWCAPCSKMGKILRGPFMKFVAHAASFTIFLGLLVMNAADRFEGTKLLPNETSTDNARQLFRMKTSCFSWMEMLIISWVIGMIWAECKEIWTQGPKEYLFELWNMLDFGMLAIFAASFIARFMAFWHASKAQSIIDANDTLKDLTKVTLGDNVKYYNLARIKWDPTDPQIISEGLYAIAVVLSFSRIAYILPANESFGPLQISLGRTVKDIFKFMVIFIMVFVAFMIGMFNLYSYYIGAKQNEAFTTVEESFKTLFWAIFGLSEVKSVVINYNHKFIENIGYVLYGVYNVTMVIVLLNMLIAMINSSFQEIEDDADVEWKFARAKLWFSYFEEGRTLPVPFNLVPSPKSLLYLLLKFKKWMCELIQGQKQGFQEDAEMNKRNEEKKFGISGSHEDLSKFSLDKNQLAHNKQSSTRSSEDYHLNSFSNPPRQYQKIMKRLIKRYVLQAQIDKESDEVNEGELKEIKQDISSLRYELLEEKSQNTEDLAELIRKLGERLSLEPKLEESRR
TRPC6 inh: mouse TRPC6 channel inhibitors, primary screen, cell-based, HEK293, membrane potential dye; 310,000 tested, 1.1% active; ACh-evoked depolarization; active compounds read low; Short transient receptor potential channel 6 (Mus musculus), Q61143; B-score at 10 µM; AID 2553, 2010;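 active = B-score under library mean minus 3 SD, initial fluorescence not abnormally high, positive integrated signal ratio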;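 note: B-score derived from integrated fluorescence ratio over the kinetic read; more negative B-score means stronger inhibition of depolarization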
TRPC4 act: activators of mouse TRPC4 channel, primary screen, Fluo4 calcium, HEK293 TRPC4beta/mu-opioid cells | Fluo4 calcium fluorescence; active compounds read high | B-score at 10 µM | Short transient receptor potential channel 4 (Mus musculus), Q9QUQ5 | 310,000 tested, 0.49% active;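 active = B-score above 5 SD of library B-scores, and initial fluorescence ratio not above library mean plus 5 SD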;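 note: positive B-score marks a calcium rise read as TRPC4 activation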
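System – HEK293 cells stably co-expressing mouse TRPC4beta and mu-opioid receptor · Signal – Fluo4 calcium-sensitive dye fluorescence, kinetic, 1 Hz baseline · Benchmarks – buffer (low) and maximal DAMGO (high) · Read-out – B score of integrated fluorescence ratio per well · Incubation – dye loading 45 min room temperature, 110 s kinetic read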
TRPC4 block: inhibitors of mouse TRPC4 channel, primary screen, Fluo4 calcium, HEK293 TRPC4beta/mu-opioid cells; B-score at 10 µM; DAMGO-evoked Fluo4 calcium flux; active compounds read low; 300,000 tested, 0.39% active; Short transient receptor potential channel 4 (Mus musculus), Q9QUQ5;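 active = B-score over 3 SD under the library average, no early fluorescence shift, positive overall ratio signal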
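Assay system: TRPC4beta/mu-opioid receptor HEK293 cell line; compound dosing: single concentration per test compound; detection: Fluo4 Ca2+ flux fluorescence; evaluation: per-well B score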
HEK293 MPD ctr: parental HEK293 membrane potential modulation, confirmation, counter-screen for TRPC6 modulator project, cell-based; membrane potential dye fluorescence; AID 488924, 2010; 2,400 tested, 51% active; membrane potential signal change, % at 10 µM; shares compounds with TRPC6 inh;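 active = membrane potential signal moves up or down beyond 5 SD from buffer-only wells, on both duplicate plates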
HEK293 MPD ctr 2: second counter-screen for TRPC6 modulators: effect in parental HEK293 cells; shares compounds with TRPC6 inh; membrane potential dye fluorescence; after compound, maximal acetylcholine stimulation; inhibition, % at 10 µM; 2,400 tested, 14% active;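 active = membrane potential signal drops by more than 5 SD from the mean control signal, in both duplicate plates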;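 note: plate controls were acetylcholine ECmax control wells for no effect and buffer only wells for full effect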
TRPC4/MOR mod: TRPC4 modulation by TRPC6 hit compounds, confirmation, selectivity assay for TRPC6 modulator project, cell-based, HEK293 TRPC4/mu-opioid, membrane potential dye, mouse | percent change from control (negative = decrease, positive = increase), % at 10 µM | 2,400 tested, 69% active | membrane potential fluorescence | shares compounds with TRPC6 inh;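 active = membrane potential signal moved up or down beyond 5 SD of buffer control wells, in both duplicate plates, actives on both sides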;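 note: plate controls were assay buffer wells for no effect and DAMGO maximal-effect wells for full effect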
TRPC4 ctr inh 2: second selectivity test of TRPC6 modulators against mouse TRPC4; shares compounds with TRPC6 inh; HEK293 TRPC4/mu-opioid, membrane potential dye fluorescence; stimulated with maximal-effect DAMGO; inhibition, % at 10 µM; 2,400 tested, 55% active; AID 488928;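 active = drop in membrane potential signal beyond 5 SD of the control wells in both duplicate plates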;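 note: TRPC4 counter screen for TRPC6 hits run under conditions tuned for TRPC6 not TRPC4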
TRPC6 inh conf: mouse TRPC6 channel inhibitors, confirmation, HEK293 cells, membrane potential dye, duplicate; shares compounds with TRPC6 inh; ACh-evoked depolarization; inhibition, % at 10 µM; 3,300 tested, 43% active; AID 488960, 2010;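 active = fluorescence ratio falls more than 5 SD below the full-stimulation control mean, in both duplicate runs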;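 note: integrated fluorescence ratio of peak minus minimum over baseline after agonist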
TRPC6 act conf: mouse TRPC6 channel activators, confirmation, HEK293 cells, membrane potential dye, duplicate; shares compounds with TRPC6 inh; activation, % at 10 µM; HEK293-TRPC6 membrane potential dye fluorescence, FDSS; 2,800 tested, 11% active; AID 488961, 2010;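 active = ratio signal rise beyond 5 SD above unstimulated control wells' mean, seen in both duplicate runs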;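 note: plate controls were buffer EC0 wells for no effect and acetylcholine ECmax response for full effect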
Active calls of the source: *.

`COc1ccc(N2CCN(c3cc(C)c4ccc(O)cc4n3)CC2)cc1` gave TRPC4 potent inactive, TRPC6 activator inactive, TRPC6 inh inactive, TRPC4 act inactive and TRPC4 block inactive.
CC(=O)N1CCN(c2ccnc3cc(Cl)ccc23)CC1 was read as TRPC4 potent inactive, TRPC6 activator inactive, TRPC6 inh inactive, TRPC4 act inactive and TRPC4 block inactive.
`CC(=O)c1sc2nsc(SCCN3CCCC3)c2c1N` gave TRPC4 potent inactive, TRPC6 activator inactive, TRPC6 inh -5.2*, TRPC4 act inactive, TRPC4 block inactive, HEK293 MPD ctr 232%*, HEK293 MPD ctr 2 inactive, TRPC4/MOR mod inactive, TRPC4 ctr inh 2 36%* and TRPC6 inh conf inactive.
For COC(=O)c1ccc(N2CCc3ccccc32)c([N+](=O)[O-])c1 the results were TRPC4 potent inactive, TRPC6 activator inactive, TRPC6 inh -5.3*, TRPC4 act inactive, TRPC4 block inactive, HEK293 MPD ctr inactive, HEK293 MPD ctr 2 inactive, TRPC4/MOR mod -16%*, TRPC4 ctr inh 2 40%*, TRPC6 inh conf inactive and TRPC6 act conf inactive.
O=C(CS(=O)(=O)Cc1ccccc1)NCc1ccco1 was read as TRPC4 potent inactive, TRPC6 activator inactive, TRPC6 inh inactive, TRPC4 act inactive and TRPC4 block inactive.
Screening CCOc1ccc(CNC(=O)CCS(=O)(=O)Cc2cccc(Cl)c2)cc1OC returned TRPC4 potent inactive, TRPC6 activator inactive, TRPC6 inh inactive, TRPC4 act inactive and TRPC4 block inactive.
Screening CN(CCCNC(=O)c1cccn2c(=O)c3ccccc3nc12)Cc1ccccc1 returned TRPC4 potent inactive, TRPC6 activator inactive, TRPC6 inh -6.3*, TRPC4 act inactive, TRPC4 block inactive, HEK293 MPD ctr -136%*, HEK293 MPD ctr 2 inactive, TRPC4/MOR mod -32%*, TRPC4 ctr inh 2 62%*, TRPC6 inh conf 46%* and TRPC6 act conf inactive.
Cc1cc(=O)oc2c(C)c(OCC(=O)N3CCC(C(=O)O)CC3)ccc12 was read as TRPC4 potent inactive, TRPC6 activator inactive, TRPC6 inh inactive, TRPC4 act inactive and TRPC4 block inactive.
`CCOC(=O)Nc1ccc2c(c1)N(C(=O)CCN1CCN(C)CC1)c1ccccc1S2` gave TRPC4 potent inactive, TRPC6 activator inactive, TRPC6 inh inactive, TRPC4 act inactive and TRPC4 block inactive.
`O=C1c2cccc3cccc(c23)C(=O)N1CCN1CCN(CC(O)COc2ccccc2)CC1` (stereo not given) gave TRPC4 potent inactive, TRPC6 activator inactive, TRPC6 inh -5.2*, TRPC4 act inactive, TRPC4 block inactive, HEK293 MPD ctr inactive, HEK293 MPD ctr 2 inactive, TRPC4/MOR mod inactive, TRPC4 ctr inh 2 inactive, TRPC6 inh conf inactive and TRPC6 act conf inactive.
`CC[n+]1c(C)sc2c3ccsc3ccc21` gave TRPC4 potent inactive, TRPC6 activator inactive, TRPC6 inh -6.3*, TRPC4 act inactive, TRPC4 block inactive, HEK293 MPD ctr -184%*, HEK293 MPD ctr 2 inactive, TRPC4/MOR mod -32%*, TRPC4 ctr inh 2 inactive, TRPC6 inh conf inactive and TRPC6 act conf inactive.
For CC(C)(C)CN1CCNC[C@H]1Cc1cccc2ccccc12 the results were TRPC4 potent inactive, TRPC6 activator inactive, TRPC6 inh inactive, TRPC4 act inactive and TRPC4 block inactive.
Screening COc1ccc(C=O)cc1CSc1ncccc1C(=O)O returned TRPC4 potent inactive, TRPC6 activator inactive, TRPC6 inh inactive, TRPC4 act inactive and TRPC4 block inactive.
COc1cccc(CC(NC(C)=O)C(=O)NC2CCN(C(=O)Nc3ccc(C)cc3)CC2)c1 (stereo not given) was read as TRPC4 potent inactive, TRPC6 activator inactive, TRPC6 inh inactive, TRPC4 act inactive and TRPC4 block inactive.
CCOC(=O)N1CCC(N(C(=O)Nc2ccc(Cl)c(Cl)c2)C(C)CC)CC1 (stereo not given) was read as TRPC4 potent inactive, TRPC6 activator inactive, TRPC6 inh -6.4*, TRPC4 act inactive, TRPC4 block inactive, HEK293 MPD ctr inactive, HEK293 MPD ctr 2 inactive, TRPC4/MOR mod inactive, TRPC4 ctr inh 2 inactive, TRPC6 inh conf inactive and TRPC6 act conf inactive.
`COc1cccc(N2CCN(C3CCCC(C)C3)CC2)c1` (stereo not given) gave TRPC4 potent inactive, TRPC6 activator inactive, TRPC6 inh -5.8*, TRPC4 act inactive, TRPC4 block inactive, HEK293 MPD ctr 184%*, HEK293 MPD ctr 2 inactive, TRPC4/MOR mod 38%*, TRPC4 ctr inh 2 48%* and TRPC6 inh conf inactive.
`O=[N+]([O-])c1cccc(-c2c[n+]3c(n2-c2ccccc2)SCC3)c1` gave TRPC4 potent inactive, TRPC6 activator inactive, TRPC6 inh -5.2*, TRPC4 act inactive, TRPC4 block inactive, HEK293 MPD ctr inactive, HEK293 MPD ctr 2 inactive, TRPC4/MOR mod inactive, TRPC4 ctr inh 2 34%*, TRPC6 inh conf 47%* and TRPC6 act conf inactive.
